pIC50: −log10 of the molar value. Calls of active or inactive are those of the source. The calls are words filed in the database; no cut-off is given here.
Key:
Format in all cases: functional, cell-based
[1] = tested on: HCC44; test: Cytotoxicity against human HCC44 cells assessed as cell viability at 0.001 to 50 uM after 96 hrs by Cell Titer Glo assay
In short: (§1)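 Cells grown in RPMI/L-glutamine with 1000 U/mL penicillin, 1 mg/mL streptomycin and 5% FBS at 37 °C, 5% CO2, then plated in 384-well plates overnight. Compounds in DMSO were added at final 50 μM to 1 nM (0.5% DMSO final) for 96 h. CellTiter-Glo (1:2 in medium) was added, 10 min at room temperature, and luminescence normalized to DMSO-only wells.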

[2] = tested on: NCI-H2122; test: Cytotoxicity against human NCI-H2122 cells assessed as cell viability at 0.001 to 50 uM after 96 hrs by Cell Titer Glo assay; in short: as §1
[3] = tested on: A549; test: Cytotoxicity against human A549 cells assessed as cell viability at 0.001 to 50 uM after 96 hrs by Cell Titer Glo assay; in short: as §1
[4] = tested on: HCC366; test: Cytotoxicity against human HCC366 cells assessed as cell viability at 0.001 to 50 uM after 96 hrs by Cell Titer Glo assay; in short: as §1
[5] = tested on: HCC44; test: Cytotoxicity against human HCC44 cells assessed as cell viability up to 24 uM after 96 hrs by Cell Titer Glo assay
In short: (§2)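 NSCLC lines were kept in RPMI/L-glutamine with penicillin, streptomycin and 5% FBS (37 °C, 5% CO2) and seeded in 384-well plates overnight. DMSO-dissolved compounds were added (final DMSO 0.5%) and incubated 96 h. Viability was read as CellTiter-Glo luminescence after 10 min at room temperature and normalized to untreated cell-plus-DMSO wells.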

[6] = tested on: HCC366; test: Cytotoxicity against human HCC366 cells assessed as cell viability up to 24 uM after 96 hrs by Cell Titer Glo assay; in short: as §2
[7] = tested on: NCI-H2122; test: Cytotoxicity against human NCI-H2122 cells assessed as cell viability after 96 hrs by Cell Titer Glo assay; conditions: NCI-H2122, 96 h; in short: as §2
[8] = tested on: A549; test: Cytotoxicity against human A549 cells assessed as cell viability up to 24 uM after 96 hrs by Cell Titer Glo assay; in short: as §2

| Compound | Activity [1] | Activity [2] | Activity [3] | Activity [4] | Activity [5] | Activity [6] | pIC50 [7] | Activity [8] |
| --- | --- | --- | --- | --- | --- | --- | --- | --- |
| CNc1ccccc1-c1nc(C(=O)OC)cs1 | inactive | inactive | inactive | inactive | – | – | – | – |
| Nc1ccccc1-c1nc(=O)c(O)cs1 | – | – | – | – | inactive | inactive | 5.27 | inactive |
| CNc1ccccc1-c1nc(C(=O)O)cs1 | inactive | inactive | inactive | inactive | – | – | – | – |
